Source: ChEMBL document CHEMBL4017538, “Vitamin D Analogues with a p-Hydroxyphenyl Group at the C25 Position: Crystal Structure of Vitamin D Receptor Ligand-Binding Domain Complexed with the Ligand Explains the Mechanism Underlying Full Antagonistic Action” (J Med Chem, 2017)
Active and inactive are the calls of the source. The calls are words filed in the database; no cut-off is given here.

Columns and labels:
[1] = molecular target: T1, Vitamin D3 receptor (Homo sapiens) (UniProt P11473); assay: Antagonist activity at VP16-fused human vitamin D receptor in HEK293 cells assessed as inhibition of ligand-induced GAL4-fused SRC1 coactivator recruitment by dual luciferase assay; type: cell-based
T1 sequence (whole entry): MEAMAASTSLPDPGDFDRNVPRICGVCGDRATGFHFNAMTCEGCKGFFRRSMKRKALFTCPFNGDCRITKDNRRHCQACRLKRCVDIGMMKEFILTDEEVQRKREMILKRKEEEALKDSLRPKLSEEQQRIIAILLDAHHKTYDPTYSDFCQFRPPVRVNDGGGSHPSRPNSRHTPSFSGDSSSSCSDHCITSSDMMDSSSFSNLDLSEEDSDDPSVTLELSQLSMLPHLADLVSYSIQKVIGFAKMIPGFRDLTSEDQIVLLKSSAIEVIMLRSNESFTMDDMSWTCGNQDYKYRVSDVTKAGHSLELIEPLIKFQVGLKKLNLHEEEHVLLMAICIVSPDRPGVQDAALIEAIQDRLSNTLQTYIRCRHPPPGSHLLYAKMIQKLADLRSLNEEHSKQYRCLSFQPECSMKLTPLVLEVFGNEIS

[2] = molecular target: T2, Vitamin D3 receptor (Homo sapiens, UniProt P11473); assay: Displacement of [3H]-1,25-(OH)2D3 from N-terminal GST-tagged human recombinant vitamin D receptor ligand binding domain expressed in Escherichia coli BL21 (DE3) pLys S after 16 hrs
T2 sequence (P11473 whole entry): T1 sequence (whole entry)

[3] = molecular target: T1, Vitamin D3 receptor (Homo sapiens); assay: Agonist activity at human vitamin D receptor expressed in African green monkey COS7 cells after 16 hrs by dual luciferase reporter gene assay; type: cell-based
In short: (§1)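 Cells were co-transfected with full-length human VDR expression plasmid (pCMX-hVDR), a luciferase reporter carrying three copies of mouse osteopontin VDRE (SPPx3-TK-Luc), and a sea pansy luciferase internal control (pRL-CMV), then read by dual luciferase assay. Activity is scaled so that 10−8 M 1,25D3 equals 1 in Cos7 and 10−9 M 1,25D3 equals 1 in HEK293. Inhibition was tested in the presence of 1,25D3.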

[4] = molecular target: T1, Vitamin D3 receptor (Homo sapiens); assay: Antagonist activity at VP16-fused human vitamin D receptor in HEK293 cells assessed as inhibition of ligand-induced GAL4-fused RXRalpha recruitment by dual luciferase assay; type: cell-based
[5] = molecular target: T1, Vitamin D3 receptor (Homo sapiens); assay: Ratio of 1,25-(OH)2D3 IC50 to test compound IC50 for displacement of [3H]-1,25-(OH)2D3 from N-terminal GST-tagged human recombinant vitamin D receptor ligand binding domain expressed in Escherichia coli BL21 (DE3) pLys S after 16 hrs
[6] = molecular target: T1, Vitamin D3 receptor (Homo sapiens); assay: Partial agonist activity at human vitamin D receptor expressed in HEK293 cells after 16 hrs by dual luciferase reporter gene assay; type: cell-based; in short: as §1
[7] = molecular target: T1, Vitamin D3 receptor (Homo sapiens); assay: Antagonist activity at human vitamin D receptor expressed in African green monkey COS7 cells assessed as inhibition of 1,25D3-induced transactivation after 16 hrs by dual luciferase reporter gene assay; type: cell-based; in short: as §1
[8] = molecular target: T2, Vitamin D3 receptor

Structure (SMILES)	inhibition [1]	IC50 [2]	Activity [3]	inhibition [4]	relative affinity (IC50 ref/IC50 test) [5]	Activity [6]	antagonist activity (qualitative) [7]	IC50 [8]
C=C1[C@H](O)CC(=C/C=C2\CCC[C@]3(C)[C@@H]([C@H](C)CCCC(O)c4ccc(O)cc4)CC[C@@H]23)C[C@H]1O (stereo partly specified)		36 nM			0.0044	Active	Active	
C=C1[C@H](O)CC(=C/C=C2\CCC[C@]3(C)[C@@H]([C@H](C)[C@@H](CCCC)CCC(O)(c4ccc(O)cc4)c4ccc(O)cc4)CC[C@@H]23)C[C@H]1O	Active	130 nM	inactive	inactive	0.0042			400 nM
C=C1[C@H](O)CC(=C/C=C2\CCC[C@]3(C)[C@@H]([C@H](C)CCCC(OC)c4ccc(O)cc4)CC[C@@H]23)C[C@H]1O (stereo partly specified)		102 nM			0.0049			
C=C1[C@H](O)CC(=C/C=C2\CCC[C@]3(C)[C@@H]([C@H](C)CCCC(=O)c4ccc(O)cc4)CC[C@@H]23)C[C@H]1O		84 nM			0.006	Active	Active	
C=C1[C@H](O)CC(=C/C=C2\CCC[C@]3(C)[C@@H]([C@H](C)CCCC(O)(c4ccc(O)cc4)c4ccc(O)cc4)CC[C@@H]23)C[C@H]1O	Active	520 nM	inactive	Active	0.00096			800 nM

Stronger by IC50 [2], values ahead:

inhibition [1]	IC50 [2]	Activity [3]	inhibition [4]	relative affinity (IC50 ref/IC50 test) [5]	Activity [6]	antagonist activity (qualitative) [7]	IC50 [8]	Structure (SMILES)
Active	20 nM	inactive	inactive	0.028				C=C1[C@H](O)CC(=C/C=C2\CCC[C@]3(C)[C@@H]([C@H](C)[C@@H](CCCC)CCC(=O)c4ccc(O)cc4)CC[C@@H]23)C[C@H]1O
	17 nM	inactive		0.0094	Active	Dose-dependent effect		C=C1[C@H](O)CC(=C/C=C2\CCC[C@]3(C)[C@@H]([C@H](C)[C@@H](CCCC)CCC(O)c4ccc(O)cc4)CC[C@@H]23)C[C@H]1O (stereo partly specified)
	23 nM			0.031	Active	Active		C=C1[C@H](O)CC(=C/C=C2\CCC[C@]3(C)[C@@H]([C@H](C)[C@@H](CCCC)CCC(OC)c4ccc(O)cc4)CC[C@@H]23)C[C@H]1O (stereo partly specified)
